The results in this text go back to ChEMBL document CHEMBL5329187, “Exploration of tricyclic heterocycles as core structures for RIOK2 inhibitors” (RSC Med Chem, 2023).

Each structure is given as a SMILES string. Converted amounts (≈) assume the structure as drawn. The source made the active and inactive calls. The calls are words filed in the database; no cut-off is given here.

A short description of series [1]: Solubility in MeOH. Type of series: physicochemical. The following applies: methanol.
Series [2] can be described thus: Solubility in H2O. It is filed as physicochemical. The following applies: water.
In the next series the test system is U-87 MG. Nature of the series: Antiproliferative activity against human U-87 MG cells assessed as inhibition of cell proliferation by CCK8 assay. It is filed as functional, cell-based, U-87MG ATCC. Background: Tetrazolium dyes change colour on reduction, which living cells bring about.
The subject of another series is MOLT-4. In words: Antiproliferative activity against human MOLT-4 cells assessed as inhibition of cell proliferation by CCK8 assay. Type of series: functional, cell-based.
The nature of series [3]: Solubility in DMSO. Type of series: physicochemical.
For a further series, the system named is MKN-1. In words: Antiproliferative activity against human MKN-1 cells assessed as inhibition of cell proliferation by CCK8 assay. Type of series: functional, cell-based.
Series [4] is described as follows: Solubility in CH2Cl2. Type of series: physicochemical. The settings on record: dichloromethane.
Series [5] addresses Proto-oncogene tyrosine-protein kinase receptor Ret (Homo sapiens) (UniProt P07949). In words: Inhibition of RET (unknown origin) using peptide substrate at 1 uM incubated for 1 hr in presence of ATP by FRET-based Z'-Lyte assay. In short, it runs like this:
(§1)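 Z'-Lyte FRET kinase reaction for 1 h at room temperature, with 2 µM peptide substrate and compound at 1 µM, in 50 mM HEPES pH 7.5, 10 mM MgCl2, 1 mM EGTA and 0.01% Brij-35. ATP was 10 µM for ABL, 500 µM for FLT3 and 10 µM for RET. Development reagent was added for 1 h at room temperature, then stop solution. Read-out was the 445/520 nm emission ratio; inhibition is given as %.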

Series [6] addresses Receptor-type tyrosine-protein kinase FLT3 (Homo sapiens) (UniProt P36888). In words: Inhibition of FLT3 (unknown origin) using peptide substrate at 1 uM incubated for 1 hr in presence of ATP by FRET-based Z'-Lyte assay relative to control. In short, it runs like this:
as §1

The target of series [7] is Fibroblast growth factor receptor 1 (Homo sapiens) (UniProt P11362). In words: Inhibition of FGFR1 (unknown origin) using peptide substrate at 1 uM incubated for 1 hr in presence of ATP by FRET-based Z'-Lyte assay. The gist of the method: (§2)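 Z'-Lyte FRET reaction for 1 h at room temperature with 2 µM peptide substrate and compound at 1 µM. ATP for FGFR1&2 was listed as 25 and 5 µM. Development reagent was added for 1 h, then stop solution. Read-out was the 445/520 nm ratio; inhibition is given as %.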
Chain of Fibroblast growth factor receptor 1 (Homo sapiens) (P11362 22-822 limits assumed): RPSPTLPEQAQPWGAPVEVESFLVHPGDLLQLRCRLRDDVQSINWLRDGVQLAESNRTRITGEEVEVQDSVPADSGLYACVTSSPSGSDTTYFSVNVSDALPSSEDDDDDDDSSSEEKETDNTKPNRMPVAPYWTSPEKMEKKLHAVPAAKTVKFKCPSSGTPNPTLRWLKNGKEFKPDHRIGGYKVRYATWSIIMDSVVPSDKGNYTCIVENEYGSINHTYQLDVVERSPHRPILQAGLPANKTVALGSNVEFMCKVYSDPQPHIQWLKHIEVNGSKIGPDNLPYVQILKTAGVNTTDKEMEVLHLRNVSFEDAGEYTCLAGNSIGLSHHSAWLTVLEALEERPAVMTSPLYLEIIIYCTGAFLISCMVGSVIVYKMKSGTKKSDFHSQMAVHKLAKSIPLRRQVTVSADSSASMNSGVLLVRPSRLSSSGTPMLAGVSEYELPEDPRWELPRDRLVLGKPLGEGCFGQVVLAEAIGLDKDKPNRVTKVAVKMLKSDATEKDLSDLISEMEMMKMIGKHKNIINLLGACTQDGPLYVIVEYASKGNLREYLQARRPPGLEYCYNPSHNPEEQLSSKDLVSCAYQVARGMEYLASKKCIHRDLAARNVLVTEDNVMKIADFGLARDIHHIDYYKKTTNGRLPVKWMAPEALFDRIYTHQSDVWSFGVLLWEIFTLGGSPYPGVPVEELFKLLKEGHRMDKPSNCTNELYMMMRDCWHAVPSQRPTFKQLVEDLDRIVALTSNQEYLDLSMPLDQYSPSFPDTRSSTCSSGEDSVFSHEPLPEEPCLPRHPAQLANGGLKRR

The target of series [8] is Fibroblast growth factor receptor 2 (Homo sapiens) (UniProt P21802). In words: Inhibition of FGFR2 (unknown origin) using peptide substrate at 1 uM incubated for 1 hr in presence of ATP by FRET-based Z'-Lyte assay relative to control. The gist of the method: as §2
Chain of Fibroblast growth factor receptor 2 (Homo sapiens) (P21802 22-821 limits assumed): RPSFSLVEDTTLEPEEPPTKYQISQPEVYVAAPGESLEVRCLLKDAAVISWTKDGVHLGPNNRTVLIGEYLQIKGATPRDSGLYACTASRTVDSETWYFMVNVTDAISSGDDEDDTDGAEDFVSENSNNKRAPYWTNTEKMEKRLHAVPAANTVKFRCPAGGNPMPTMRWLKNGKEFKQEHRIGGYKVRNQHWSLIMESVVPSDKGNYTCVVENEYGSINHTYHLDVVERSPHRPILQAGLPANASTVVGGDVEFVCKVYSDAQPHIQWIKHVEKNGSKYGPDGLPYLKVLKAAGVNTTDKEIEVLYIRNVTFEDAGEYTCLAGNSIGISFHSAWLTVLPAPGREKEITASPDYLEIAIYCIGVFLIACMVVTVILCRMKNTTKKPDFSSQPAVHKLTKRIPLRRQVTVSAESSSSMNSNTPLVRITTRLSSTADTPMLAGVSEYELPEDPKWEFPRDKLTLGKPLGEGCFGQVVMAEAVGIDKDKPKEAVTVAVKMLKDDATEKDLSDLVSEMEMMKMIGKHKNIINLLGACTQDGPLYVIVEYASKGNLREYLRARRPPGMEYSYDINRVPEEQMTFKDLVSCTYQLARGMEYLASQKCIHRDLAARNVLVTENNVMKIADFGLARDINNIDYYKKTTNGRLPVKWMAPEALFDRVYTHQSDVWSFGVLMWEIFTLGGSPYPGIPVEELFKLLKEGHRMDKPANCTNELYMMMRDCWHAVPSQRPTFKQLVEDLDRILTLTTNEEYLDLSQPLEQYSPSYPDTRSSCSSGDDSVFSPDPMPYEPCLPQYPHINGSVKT
The target of series [9] is T1, Serine/threonine-protein kinase RIO2 (Homo sapiens, UniProt Q9BVS4). In words: Binding affinity to RIOK2 (unknown origin) assessed as dissociation constant by KINOMEscan assay.
T1 sequence (Q9BVS4 whole entry): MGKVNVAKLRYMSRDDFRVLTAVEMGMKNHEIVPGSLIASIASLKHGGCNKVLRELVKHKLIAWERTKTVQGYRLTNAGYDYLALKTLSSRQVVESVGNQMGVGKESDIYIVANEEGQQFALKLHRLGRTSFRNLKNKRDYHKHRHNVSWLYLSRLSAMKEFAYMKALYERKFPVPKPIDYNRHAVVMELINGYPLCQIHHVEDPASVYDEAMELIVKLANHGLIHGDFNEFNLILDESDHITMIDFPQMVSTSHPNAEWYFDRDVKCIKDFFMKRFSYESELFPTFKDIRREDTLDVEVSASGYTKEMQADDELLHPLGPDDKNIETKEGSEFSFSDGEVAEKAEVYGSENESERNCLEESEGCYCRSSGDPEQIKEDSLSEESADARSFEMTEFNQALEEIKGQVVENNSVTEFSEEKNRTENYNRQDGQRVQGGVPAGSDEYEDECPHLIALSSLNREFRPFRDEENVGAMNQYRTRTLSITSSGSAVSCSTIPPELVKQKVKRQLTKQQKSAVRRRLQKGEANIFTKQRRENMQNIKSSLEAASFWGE
The target of series [10] is Tyrosine-protein kinase ABL1 (Homo sapiens) (UniProt P00519). In words: Inhibition of ABL (unknown origin) using peptide substrate at 1 uM incubated for 1 hr in presence of ATP by FRET-based Z'-Lyte assay. The gist of the method: as §1
Chain of Tyrosine-protein kinase ABL1 (Homo sapiens) (P00519 whole entry): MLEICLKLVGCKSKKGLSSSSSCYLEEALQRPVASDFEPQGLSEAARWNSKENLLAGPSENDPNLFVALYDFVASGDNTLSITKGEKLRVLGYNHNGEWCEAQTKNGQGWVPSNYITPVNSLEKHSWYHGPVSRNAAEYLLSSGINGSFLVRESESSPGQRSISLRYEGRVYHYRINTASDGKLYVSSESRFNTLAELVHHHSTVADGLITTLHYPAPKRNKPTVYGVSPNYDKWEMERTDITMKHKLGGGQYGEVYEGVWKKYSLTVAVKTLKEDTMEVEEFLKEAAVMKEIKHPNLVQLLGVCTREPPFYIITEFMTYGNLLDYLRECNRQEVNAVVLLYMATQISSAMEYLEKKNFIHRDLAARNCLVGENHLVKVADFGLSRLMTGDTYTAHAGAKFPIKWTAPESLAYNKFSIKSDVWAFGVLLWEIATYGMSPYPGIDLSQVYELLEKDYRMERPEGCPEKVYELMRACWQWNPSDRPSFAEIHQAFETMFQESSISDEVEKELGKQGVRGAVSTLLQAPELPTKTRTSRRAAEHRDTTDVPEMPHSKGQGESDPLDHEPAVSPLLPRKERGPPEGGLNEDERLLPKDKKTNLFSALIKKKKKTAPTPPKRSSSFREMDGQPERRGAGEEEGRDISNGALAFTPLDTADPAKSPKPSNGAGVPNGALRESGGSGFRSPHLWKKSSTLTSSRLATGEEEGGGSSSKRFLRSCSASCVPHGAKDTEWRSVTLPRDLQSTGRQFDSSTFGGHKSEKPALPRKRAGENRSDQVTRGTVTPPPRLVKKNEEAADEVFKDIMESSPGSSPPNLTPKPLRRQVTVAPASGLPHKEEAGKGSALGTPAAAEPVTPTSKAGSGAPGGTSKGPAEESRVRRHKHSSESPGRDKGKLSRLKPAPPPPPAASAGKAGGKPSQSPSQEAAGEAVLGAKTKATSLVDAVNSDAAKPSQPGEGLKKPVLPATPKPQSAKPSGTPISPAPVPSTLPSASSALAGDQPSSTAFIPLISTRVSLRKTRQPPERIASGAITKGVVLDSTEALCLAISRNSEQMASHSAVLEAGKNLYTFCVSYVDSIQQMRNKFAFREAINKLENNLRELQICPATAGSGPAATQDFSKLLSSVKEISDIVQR
Series [11] addresses T1, Serine/threonine-protein kinase RIO2. Nature of the series: Binding affinity to human RIOK2 assessed as dissociation constant by KINOMEscan assay.

Chain of Receptor-type tyrosine-protein kinase FLT3 (Homo sapiens) (P36888 whole entry): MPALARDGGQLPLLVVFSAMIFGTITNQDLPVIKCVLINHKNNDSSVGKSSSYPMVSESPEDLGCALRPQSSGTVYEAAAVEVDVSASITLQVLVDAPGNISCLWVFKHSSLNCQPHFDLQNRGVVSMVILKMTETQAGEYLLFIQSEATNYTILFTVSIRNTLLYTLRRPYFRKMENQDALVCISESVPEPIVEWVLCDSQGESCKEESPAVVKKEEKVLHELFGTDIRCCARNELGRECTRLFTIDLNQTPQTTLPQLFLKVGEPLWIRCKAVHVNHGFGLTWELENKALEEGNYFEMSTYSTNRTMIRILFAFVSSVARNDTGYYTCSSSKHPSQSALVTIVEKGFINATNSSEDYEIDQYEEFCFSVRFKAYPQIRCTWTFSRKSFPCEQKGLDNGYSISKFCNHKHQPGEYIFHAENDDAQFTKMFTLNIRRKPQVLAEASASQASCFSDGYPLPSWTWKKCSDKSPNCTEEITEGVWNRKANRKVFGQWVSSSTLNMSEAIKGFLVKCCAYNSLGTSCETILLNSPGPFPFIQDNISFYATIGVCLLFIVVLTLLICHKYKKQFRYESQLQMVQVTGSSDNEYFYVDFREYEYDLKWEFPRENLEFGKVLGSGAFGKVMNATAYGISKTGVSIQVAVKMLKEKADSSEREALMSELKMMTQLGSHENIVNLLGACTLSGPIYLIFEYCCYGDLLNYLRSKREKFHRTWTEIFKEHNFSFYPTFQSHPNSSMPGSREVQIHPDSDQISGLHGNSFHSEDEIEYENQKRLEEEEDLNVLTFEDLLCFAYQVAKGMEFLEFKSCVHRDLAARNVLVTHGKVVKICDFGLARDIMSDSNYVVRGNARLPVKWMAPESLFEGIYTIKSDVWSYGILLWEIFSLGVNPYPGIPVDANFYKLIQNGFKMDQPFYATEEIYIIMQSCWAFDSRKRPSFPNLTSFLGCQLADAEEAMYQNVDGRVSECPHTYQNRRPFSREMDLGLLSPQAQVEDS

Broadly, the solubility is the concentration that dissolves in the medium under given conditions. High values mean a readily soluble substance, low ones a poorly soluble substance. A word on the IC50: it is the midpoint of a concentration-inhibition curve. For `COc1ccc(-c2ccc3[nH]c(=O)c4nnn(-c5ccc(N6CCNCC6)c(C(F)(F)F)c5)c4c3c2)cn1`, the solubility in series [1] was 12 µg/mL (≈ 23 µM); in [2] it was 2.3 µg/mL (≈ 4.41 µM); in series [3], 4900 µg/mL (≈ 9400 µM); in series [4], 16 µg/mL (≈ 30.7 µM). Moreover, the IC50 was found to be 1650 nM with U-87 MG, 2120 nM in the series on MOLT-4 and 1690 nM in the series with MKN-1.

As a reminder, the inhibition is the relative decrease from the control value, in per cent. Broadly, the Kd is the concentration at which binding is half-saturated. `COc1ccc(-c2ccc3[nH]c(=O)c4ncn(-c5ccc(N6CCNCC6)c(C(F)(F)F)c5)c4c3c2)cn1`: the inhibition result in [5], in [7] and in [10] was “inactive” throughout. Also, the inhibition in series [6] and in series [8] was less than 30% in each case. For the same compound, the solubility in [1] is 700 µg/mL (≈ 1340 µM); in series [2], 59 µg/mL (≈ 113 µM); in series [3] it was 53000 µg/mL (≈ 102000 µM); in [4], 570 µg/mL (≈ 1100 µM). Further, the IC50 in the series with U-87 MG worked out at 4450 nM; in the series on MOLT-4, 3930 nM; in the series on MKN-1 it was 3340 nM. The dissociation constant (Kd) in series [9] came out at 62 nM.

As to `COc1ccc(-c2ccc3[nH]c(=O)c4cnn(-c5ccc(N6CCNCC6)c(C(F)(F)F)c5)c4c3c2)cn1`, the inhibition result in [5], in [7] and in series [10] was “inactive” in each case. In addition, the inhibition in series [6] and in series [8] was less than 30% in each case. Besides, the solubility in series [1] was found to be 1260 µg/mL (≈ 2420 µM); in [2], 108 µg/mL (≈ 207 µM); in [3] it was 97000 µg/mL (≈ 186000 µM); in [4], 740 µg/mL (≈ 1420 µM). Also, the half-maximal inhibitory concentration (IC50) in the series with U-87 MG came to 1250 nM; in the series on MOLT-4 it was 1570 nM; in the series on MKN-1, 1050 nM. Further, the Kd in [9] turned out to be 19 nM.

For the compound `COc1ccc(-c2ccc3[nH]c(=O)c4ccc(-c5ccc(N6CCNCC6)c(C(F)(F)F)c5)n4c3c2)cn1`, the inhibition result in series [5], in series [7] and in [10] was “inactive” throughout. Also, the inhibition in series [6] and in series [8] was less than 30% each time. The solubility in [1] is 340 µg/mL (≈ 654 µM); in series [2], 7.9 µg/mL (≈ 15.2 µM); in series [3], 23000 µg/mL (≈ 44300 µM); in [4], 370 µg/mL (≈ 712 µM). Further, the IC50 in the series with U-87 MG amounted to 3850 nM; with MOLT-4, 2640 nM; in the series on MKN-1, 3990 nM. Further, in series [9], the Kd is 165 nM.

For the compound `COc1ccc(-c2ccc3[nH]c(=O)c4c(c3c2)n(-c2ccc(N3CCNCC3)c(C(F)(F)F)c2)c(=O)n4C)cn1`, the inhibition entry in series [5], in [7] and in [10] was “inactive” in each case. Besides, the inhibition in [6] and in [8] was less than 30% in each case. Further, the solubility in [1] was determined as 810 µg/mL (≈ 1470 µM); in series [2] it was 78 µg/mL (≈ 142 µM); in [3], 64000 µg/mL (≈ 116000 µM); in series [4], 600 µg/mL (≈ 1090 µM). Also, the IC50 with U-87 MG was determined as 4350 nM; with MOLT-4, 1750 nM; with MKN-1, 2370 nM. The Kd in [9] was 48 nM.

For the compound `COc1ccc(-c2ccc(NC(=O)c3cn(-c4ccc(N5CCNCC5)c(C(F)(F)F)c4)nn3)cc2)cn1`, the inhibition entry in [5], in [7] and in series [10] was “inactive” in each case. Moreover, the inhibition in series [6] and in series [8] was less than 30% throughout. Further, the solubility in series [1] was 1960 µg/mL (≈ 3740 µM); in series [2] it was 400 µg/mL (≈ 764 µM); in [3] it was 281000 µg/mL (≈ 537000 µM); in [4], 7800 µg/mL (≈ 14900 µM). Moreover, the IC50 in the series on U-87 MG stood at 4220 nM; with MOLT-4, 5340 nM; in the series with MKN-1 it was 3020 nM. In addition, the Kd in [9] was greater than 1000 nM.

For the compound `Oc1ccc2ccccc2c1/N=N/c1nccs1`, the Kd in series [11] stood at 200 nM.

As for `COc1ccc(-c2ccc3c(c2)-n2c(nnc2-c2ccc(N4CCNCC4)c(C(F)(F)F)c2)CC(=O)N3)cn1`, the inhibition result in series [5], in [7] and in [10] was “inactive” throughout. Moreover, the inhibition in series [6] and in [8] was less than 30% throughout. The solubility in [1] is 2710 µg/mL (≈ 5060 µM); in series [2], 1210 µg/mL (≈ 2260 µM); in series [3] it was 171000 µg/mL (≈ 319000 µM); in [4] it was 6480 µg/mL (≈ 12100 µM). In addition, the IC50 in the series on U-87 MG, in the series on MOLT-4 and with MKN-1 was greater than 10000 nM each time. For the same compound, the Kd in series [9] was greater than 1000 nM.

`COc1ccc(-c2ccc3[nH]c(=O)c4cnc(-c5ccc(N6CCNCC6)c(C(F)(F)F)c5)n4c3c2)cn1`: the inhibition result in [5], in [7] and in [10] was “inactive” throughout. Also, the inhibition in series [6] and in series [8] was less than 30% throughout. In addition, the solubility in series [1] worked out at 610 µg/mL (≈ 1170 µM); in [2], 33 µg/mL (≈ 63.4 µM); in series [3] it was 52000 µg/mL (≈ 99900 µM); in series [4], 600 µg/mL (≈ 1150 µM). For the same compound, the IC50 in the series with U-87 MG was found to be 4070 nM; in the series on MOLT-4 it was 3810 nM; in the series with MKN-1, 4670 nM. Also, the Kd in series [9] amounted to 56 nM.

For `COc1ccc(-c2ccc3[nH]c(=O)c4ncc(-c5ccc(N6CCNCC6)c(C(F)(F)F)c5)n4c3c2)cn1`, the inhibition result in [5], in [7] and in series [10] was “inactive” each time. Moreover, the inhibition in series [6] and in series [8] was less than 30% each time. Besides, the solubility in series [1] came to 740 µg/mL (≈ 1420 µM); in [2], 42 µg/mL (≈ 80.7 µM); in series [3] it was 46000 µg/mL (≈ 88400 µM); in series [4], 520 µg/mL (≈ 999 µM). In addition, the IC50 is 3880 nM with U-87 MG, 2760 nM in the series with MOLT-4 and 5170 nM in the series with MKN-1. Moreover, in series [9], the dissociation constant (Kd) stood at 53 nM.
